Test results as given in ChEMBL document CHEMBL1142695, “Discovery of functionally selective 7,8,9,10-tetrahydro-7,10-ethano-1,2,4-triazolo[3,4-a]phthalazines as GABA A receptor agonists at the alpha3 subunit” (J Med Chem, 2005).

Assays:
Format in all cases: cell-based
[1] = molecular target: GABA-A receptor; alpha-3/beta-3/gamma-2 (Homo sapiens) (UniProt P18507+P28472+P34903); experiment: Efficacy was measured as modulation of the current in response to GABA at hGABA alpha-3-beta-3-gamma-2 receptor expressed in Xenopus oocytes; details: Oocyte
Procedure, shortened: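 Two-electrode voltage clamp on Xenopus oocytes expressing each receptor combination. […] Value is percent increase or decrease of the EC20 GABA current.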

[2] = molecular target: T1, GABA-A receptor; alpha-3/beta-3/gamma-2 (Homo sapiens, UniProt P18507+P28472+P34903); experiment: Inhibition of [3H]Ro-151788 binding to recombinant human gamma-aminobutyric-acid A receptor alpha-3-beta-3-gamma-2 subtype expressed in L (tk-) cells
T1 sequence (P18507 whole entry): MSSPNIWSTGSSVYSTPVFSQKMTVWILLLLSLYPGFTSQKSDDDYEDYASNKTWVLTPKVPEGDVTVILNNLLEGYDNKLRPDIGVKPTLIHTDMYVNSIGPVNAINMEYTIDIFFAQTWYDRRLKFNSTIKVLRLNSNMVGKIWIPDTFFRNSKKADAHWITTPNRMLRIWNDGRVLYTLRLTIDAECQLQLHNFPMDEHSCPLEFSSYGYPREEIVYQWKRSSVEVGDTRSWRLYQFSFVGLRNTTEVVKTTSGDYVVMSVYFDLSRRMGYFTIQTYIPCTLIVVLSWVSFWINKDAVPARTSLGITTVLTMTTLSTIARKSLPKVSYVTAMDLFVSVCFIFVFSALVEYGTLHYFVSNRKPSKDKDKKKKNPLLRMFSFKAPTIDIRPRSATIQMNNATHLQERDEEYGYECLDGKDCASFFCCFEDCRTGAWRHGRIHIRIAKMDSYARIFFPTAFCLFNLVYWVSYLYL
T1 sequence (P28472 whole entry): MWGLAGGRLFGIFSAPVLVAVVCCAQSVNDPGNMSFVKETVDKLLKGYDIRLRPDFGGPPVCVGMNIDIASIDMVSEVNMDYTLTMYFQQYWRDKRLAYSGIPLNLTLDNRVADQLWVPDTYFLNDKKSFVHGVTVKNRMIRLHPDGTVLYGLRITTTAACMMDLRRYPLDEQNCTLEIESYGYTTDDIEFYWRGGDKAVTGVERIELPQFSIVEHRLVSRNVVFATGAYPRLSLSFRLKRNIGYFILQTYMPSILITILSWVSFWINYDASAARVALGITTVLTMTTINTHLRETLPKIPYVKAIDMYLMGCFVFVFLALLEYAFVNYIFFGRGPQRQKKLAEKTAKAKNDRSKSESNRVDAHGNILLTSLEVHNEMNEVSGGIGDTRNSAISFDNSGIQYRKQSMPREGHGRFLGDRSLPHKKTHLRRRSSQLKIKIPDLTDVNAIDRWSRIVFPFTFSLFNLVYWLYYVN
T1 sequence (P34903 whole entry): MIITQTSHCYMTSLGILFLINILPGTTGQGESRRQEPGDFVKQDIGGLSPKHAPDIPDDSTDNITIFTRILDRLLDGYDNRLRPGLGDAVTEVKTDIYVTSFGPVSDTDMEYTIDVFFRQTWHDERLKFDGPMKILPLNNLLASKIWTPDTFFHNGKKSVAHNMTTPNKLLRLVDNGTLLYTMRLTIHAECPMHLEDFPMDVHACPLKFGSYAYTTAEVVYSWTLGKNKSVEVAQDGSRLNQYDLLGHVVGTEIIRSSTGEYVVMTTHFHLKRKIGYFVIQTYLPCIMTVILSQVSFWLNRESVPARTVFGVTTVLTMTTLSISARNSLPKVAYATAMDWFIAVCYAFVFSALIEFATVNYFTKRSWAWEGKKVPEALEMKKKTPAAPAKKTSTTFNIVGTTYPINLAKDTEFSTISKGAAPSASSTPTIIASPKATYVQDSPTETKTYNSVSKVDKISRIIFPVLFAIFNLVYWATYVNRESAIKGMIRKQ

[3] = molecular target: T2, GABA-A receptor; alpha-2/beta-3/gamma-2 (Homo sapiens, UniProt P18507+P28472+P47869); experiment: Inhibition of [3H]Ro-151788 binding to recombinant human gamma-aminobutyric acid A receptor alpha-2-beta-3-gamma-2 subtype expressed in L (tk-) cells
T2 sequence (P18507 whole entry): T1 sequence (P18507 whole entry)
T2 sequence (P28472 whole entry): T1 sequence (P28472 whole entry)
T2 sequence (P47869 whole entry): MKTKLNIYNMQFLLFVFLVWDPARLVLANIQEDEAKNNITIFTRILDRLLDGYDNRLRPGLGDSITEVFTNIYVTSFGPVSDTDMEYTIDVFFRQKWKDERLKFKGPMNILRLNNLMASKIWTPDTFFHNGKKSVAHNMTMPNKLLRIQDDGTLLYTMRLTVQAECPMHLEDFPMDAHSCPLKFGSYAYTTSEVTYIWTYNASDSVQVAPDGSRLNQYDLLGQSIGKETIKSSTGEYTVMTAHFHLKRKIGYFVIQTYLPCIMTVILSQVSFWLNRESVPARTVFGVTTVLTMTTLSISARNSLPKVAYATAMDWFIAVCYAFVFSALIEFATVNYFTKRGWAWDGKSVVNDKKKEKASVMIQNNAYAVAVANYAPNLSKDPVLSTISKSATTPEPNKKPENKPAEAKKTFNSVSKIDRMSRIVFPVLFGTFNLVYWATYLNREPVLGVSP

[4] = molecular target: T3, GABA-A receptor; alpha-1/beta-3/gamma-2 (Homo sapiens, UniProt P14867+P18507+P28472); experiment: Inhibition of [3H]Ro-151788 binding to recombinant human gamma-aminobutyric-acid A receptor alpha-1-beta-3-gamma-2 subtype expressed in L (tk-) cells
T3 sequence (P14867 whole entry): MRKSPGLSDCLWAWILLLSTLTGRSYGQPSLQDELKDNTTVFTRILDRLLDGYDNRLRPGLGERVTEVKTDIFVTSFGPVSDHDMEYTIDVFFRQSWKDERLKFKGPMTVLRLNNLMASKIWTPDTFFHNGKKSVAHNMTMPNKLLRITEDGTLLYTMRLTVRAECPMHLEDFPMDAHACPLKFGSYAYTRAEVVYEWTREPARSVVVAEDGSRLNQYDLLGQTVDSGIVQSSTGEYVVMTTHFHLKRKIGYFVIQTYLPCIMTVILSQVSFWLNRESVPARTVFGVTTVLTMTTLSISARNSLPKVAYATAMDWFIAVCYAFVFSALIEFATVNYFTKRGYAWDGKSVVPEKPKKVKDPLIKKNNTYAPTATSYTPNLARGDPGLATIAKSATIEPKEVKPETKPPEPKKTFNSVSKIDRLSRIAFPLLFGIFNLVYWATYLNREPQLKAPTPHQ
T3 sequence (P18507 whole entry): T1 sequence (P18507 whole entry)
T3 sequence (P28472 whole entry): T1 sequence (P28472 whole entry)

[5] = molecular target: T4, GABA-A receptor; alpha-5/beta-3/gamma-2 (Homo sapiens, UniProt P18507+P28472+P31644); experiment: Inhibition of [3H]Ro-151788 binding to recombinant human gamma-aminobutyric-acid A receptor alpha-5-beta-3-gamma-2 subtype expressed in L (tk-) cells
T4 sequence (P18507 whole entry): T1 sequence (P18507 whole entry)
T4 sequence (P28472 whole entry): T1 sequence (P28472 whole entry)
T4 sequence (P31644 whole entry): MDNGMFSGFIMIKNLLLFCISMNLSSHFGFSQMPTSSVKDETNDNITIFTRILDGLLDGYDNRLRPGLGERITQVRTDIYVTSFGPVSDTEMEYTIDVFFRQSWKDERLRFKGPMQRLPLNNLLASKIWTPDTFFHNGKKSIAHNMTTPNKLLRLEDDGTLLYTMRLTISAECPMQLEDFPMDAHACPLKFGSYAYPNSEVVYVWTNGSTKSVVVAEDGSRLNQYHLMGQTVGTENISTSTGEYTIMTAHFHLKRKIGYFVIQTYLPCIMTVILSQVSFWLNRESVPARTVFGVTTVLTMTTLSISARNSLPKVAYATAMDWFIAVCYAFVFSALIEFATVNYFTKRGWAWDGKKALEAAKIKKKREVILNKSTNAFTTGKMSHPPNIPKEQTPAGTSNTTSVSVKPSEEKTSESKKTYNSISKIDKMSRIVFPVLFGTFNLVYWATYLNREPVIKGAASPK

Efficacy [1] [%]	Ki [2] [nM]	Ki [3] [nM]	Ki [4] [nM]	Ki [5] [nM]	SMILES
27	3	6.5	16	0.77	c1ccc(-c2nnc3c4c(c(OCc5cnccn5)nn23)C2CCC4CC2)cc1
22	2.8	5.2	11	0.39	Cn1ncnc1COc1nn2c(-c3ccccc3)nnc2c2c1C1CCC2CC1
29	7.1	30	–	2.5	COC(=O)c1cccnc1COc1nn2c(-c3ccccc3)nnc2c2c1C1CCC2CC1
49	–	–	–	–	c1ccc(-c2nnc3c4c(c(OCc5nc[nH]n5)nn23)C2CCC4CC2)cc1
–	> 500	> 500	> 500	> 500	FC(F)(F)Oc1ccc(COc2nn3c(-c4ccccc4)nnc3c3c2C2CCC3CC2)cc1
–	170	290	> 1000	40	O=C(Nc1ccccn1)c1nn2c(-c3ccccc3)nnc2c2c1C1CCC2CC1
–	57	77	150	41	OCC1CCC(COc2nn3c(-c4ccccc4)nnc3c3c2C2CCC3CC2)CC1 (trans isomer)
–	26	34	82	3.9	c1ccc(-c2nnc3c4c(c(OCc5cnc6ccccc6n5)nn23)C2CCC4CC2)cc1
–	280	280	> 1000	22	Cc1ccccc1-c1nnc2c3c(c(OCc4ccccn4)nn12)C1CCC3CC1
–	140	210	570	17	Cc1cccc(-c2nnc3c4c(c(OCc5ccccn5)nn23)C2CCC4CC2)c1
–	170	310	650	42	OCCCOc1nn2c(-c3ccccc3)nnc2c2c1C1CCC2CC1
–	> 1000	> 1000	> 1000	> 1000	c1ccc(COc2nn3c(N4CCOCC4)nnc3c3c2C2CCC3CC2)nc1
–	24	28	100	2	Cc1cnc(COc2nn3c(-c4ccccc4)nnc3c3c2C2CCC3CC2)s1
–	53	83	190	2.6	N#Cc1ccccc1COc1nn2c(-c3ccccc3)nnc2c2c1C1CCC2CC1
–	150	320	> 1000	20	c1ccc(COc2nn3c(-c4ccncc4)nnc3c3c2C2CCC3CC2)nc1
–	33	68	87	9.2	c1ccc(-c2nnc3c4c(c(OCc5ncccn5)nn23)C2CCC4CC2)cc1
–	53	110	270	5.3	c1ccc(COc2nn3c(-c4ccco4)nnc3c3c2C2CCC3CC2)nc1
–	44	76	520	11	OCc1ccc(COc2nn3c(-c4ccccc4)nnc3c3c2C2CCC3CC2)cc1
–	19	25	43	2.8	c1ccc(-c2nnc3c4c(c(OCc5nnc[nH]5)nn23)C2CCC4CC2)cc1
–	> 1000	> 1000	> 1000	110	c1ccc(COc2nn3c(-c4ccccc4)nnc3c3c2C2CCC3CC2)cc1
–	> 500	> 500	> 500	> 500	c1ccc(-c2nnc3c4c(c(Oc5cccnc5)nn23)C2CCC4CC2)cc1
–	38	52	130	4.4	c1ccc(COc2nn3c(-c4ccsc4)nnc3c3c2C2CCC3CC2)nc1
–	18	35	80	2.7	Cc1conc1COc1nn2c(-c3ccccc3)nnc2c2c1C1CCC2CC1
–	18	24	130	1.8	c1ccc(COc2nn3c(C4CC4)nnc3c3c2C2CCC3CC2)nc1
–	> 500	> 500	> 500	> 500	c1ccc(-c2nnc3c4c(c(OCc5ccc6c(c5)OCO6)nn23)C2CCC4CC2)cc1
–	89	160	220	10	CN(C)C(=O)COc1nn2c(-c3ccccc3)nnc2c2c1C1CCC2CC1
–	66	110	140	16	Cc1nc(COc2nn3c(-c4ccccc4)nnc3c3c2C2CCC3CC2)no1
–	51	250	290	12	Cc1noc(COc2nn3c(-c4ccccc4)nnc3c3c2C2CCC3CC2)n1
–	260	480	730	59	O=C1CCC(COc2nn3c(-c4ccccc4)nnc3c3c2C2CCC3CC2)N1 (centres undefined)
–	23	42	73	1.3	Clc1ccc(COc2nn3c(-c4ccccc4)nnc3c3c2C2CCC3CC2)nn1
